These results are taken from ChEMBL document CHEMBL1156477, “Small-molecule-mediated rescue of protein function by an inducible proteolytic shunt” (Proc Natl Acad Sci U S A, 2007).

The subject of this experiment is SYF. The experiment is described as follows: Effect on proliferation of mouse SYF cells expressing FRB3-ubiquitin-C-v-src construct at 100 nM after 24 hsr by MTT assay. It is filed as functional, cell-based. In outline: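 SYF cells (DMEM/10% FBS, 37°C, 5% CO2) transfected via FuGENE-6 with construct 1 plus v-Src cleavage construct; after 24 h expression, trypsinized, ~1 × 10^4 cells replated with rapamycin (100 nM) or DMSO; MTT proliferation assay performed after a further 24 h.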

Calls of active or inactive are those of the source. No cut-off for these calls is given here.

With `CO[C@H]1C[C@@H]2CC[C@@H](C)[C@@](O)(O2)C(=O)C(=O)N2CCCC[C@H]2C(=O)O[C@H]([C@H](C)C[C@@H]2CC[C@@H](O)[C@H](OC)C2)CC(=O)[C@H](C)/C=C(\C)[C@@H](O)[C@@H](OC)C(=O)[C@H](C)C[C@H](C)/C=C/C=C/C=C/1C`, the result was Active.
